# Compound activity as filed in PubChem.
# An excerpt weighted towards active compounds, which were near 3.7% of everything screened.
# KCNK9 inh = inhibitors of human KCNK9 two-pore domain potassium channel. Q9NPC2. HEK293 KCNK9, FluxOR thallium flux fluorescence; stronger effect = lower value. B-score at 10 µM. 310,000 tested, 1.2% active;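 active = ratio B-score over 3 SD below the library mean, with starting fluorescence within 5 SD of its mean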;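 also: negative B-score means less thallium flux so channel inhibition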
# KCNQ1 act = potentiators or activators of human KCNQ1 potassium channel; P51787; CHO-K1 KCNQ1, thallium flux FluxOR fluorescence; stronger effect = higher value; B-score at 10 µM; 310,000 tested, 0.35% active; AID 2648;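 active = fluorescence ratio B-score, a plate-corrected score, at least three library SD, with initial intensity B-score within 5 SD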
#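 Doses: Single concentration per compound, DMSO matched to controls | Test system: KCNQ1-transfected CHO-K1 cells | Timing: 90 min dye loading and 20 min compound exposure, both at room temperature | Measured by: Kinetic FluxOR thallium fluorescence, 10-s 1-Hz baseline, 110-s post-stimulus read | Medium: Assay buffer with matched DMSO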
# KCNK3 inh = human KCNK3 channel inhibition, primary screen; O14649; CHO-KCNK3 thallium flux, FluxOR fluorescence; stronger effect = lower value; B-score at 10 µM; 340,000 tested, 0.84% active;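 active = B-score under library mean minus 4 SD, starting fluorescence ratio at most library mean plus 5 SD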;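 also: more negative B-score means stronger inhibition of thallium flux through KCNK3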
# hERG protect = shields human hERG channel from block by proarrhythmic agents; activation (rescue from dofetilide block), less the hit threshold, % at 10 µM; 310,000 tested, 0.51% active; CHO-hERG, FluxOR thallium flux, dofetilide IC70 present; AID 1511; Q12809;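 active = activation above the mean of controls blocked by dofetilide plus 5 SD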;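 also: thallium influx through hERG after potassium depolarization seen as dye fluorescence rise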
# KCNQ1 inh = blocks the human KCNQ1 potassium channel; CHO-K1 KCNQ1, FluxOR thallium flux fluorescence; stronger effect = higher value; 310,000 tested, 1.3% active; P51787; B-score at 10 µM;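 active = compounds whose thallium flux B-score, printed positive for inhibition, exceeds three library SD while starting fluorescence stays within three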;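 also: channel opened by potassium depolarization with thallium stimulus after 20 min compound exposure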
# Kir21 block = Kir2.1 (mouse) channel inhibition. 310,000 tested, 0.85% active. P35561. HEK293-Kir2.1, FluxOR thallium flux fluorescence; stronger effect = lower value. B-score at 10 µM;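 active = fluorescence ratio B-score at or below minus 3 SD of library scores, with starting-brightness B-score within 2 SD, cut at about -4.2 in these data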;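 also: channel flux triggered by added potassium and thallium sulfate stimulus; B-score of peak minus minimum fluorescence over baseline after thallium stimulus; more negative B-score means stronger Kir2.1 block with less thallium influx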
# KCNQ1 block val = human KCNQ1 channel inhibition, validation assay; shares compounds with KCNQ1 inh; KCNQ1 cell line, FluxOR thallium flux fluorescence; inhibition, % at 10 µM; 1,600 tested, 93% active; AID 588353;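 active = primary screen active, with duplicate mean exceeding buffer control mean plus 3 SD of buffer wells, cut at about 28% in these data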;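 also: 0% = buffer control ratio and 100% = XE991 inhibitor control ratio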
# CHO Tl flux = activity in parental CHO cells lacking KCNQ1; shares compounds with KCNQ1 inh; parental CHO-K1, FluxOR thallium flux fluorescence ratio; stronger effect = lower value; zero means no signal rise above baseline; fluorescence ratio (Tl flux) at 10 µM; 1,600 tested, 21% active; AID 588366;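 active = mean of duplicate thallium-flux fluorescence ratios in parental host cells more than 5 SD below the buffer control mean, cut at about 0.38 in these data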;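 also: ratio is peak minus minimum fluorescence divided by baseline fluorescence; actives read low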
# KCNQ1 ephys val = confirmation of human KCNQ1 potassium channel inhibitors by electrophysiology; shares compounds with KCNQ1 inh; KCNQ1-CHO cells, automated patch clamp current; calls only at 10 µM; 490 tested, 20% active;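 active = KCNQ1 current drop exceeding 3 SD of negative control wells, seen in both duplicate runs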;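 also: steady state current during a 2 s step from -80 to +40 mV; negative values mean current inhibition and positive values mean potentiation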
# KCNQ2 inh = selectivity of KCNQ1 inhibitors: inhibition of rat KCNQ2 channel. shares compounds with KCNQ1 inh. AID 651746. inhibition, % at 10 µM. KCNQ2 cells, FluxOR thallium flux fluorescence. 1,600 tested, 71% active;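 active = mean percent inhibition of the KCNQ2 thallium signal more than 5 SD above the buffer-only control wells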;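 also: KCNQ2 expressed in CHO cells; 0% = buffer control wells and 100% = XE-991 inhibitor control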
# Target sequence (O88943 whole entry, looked up): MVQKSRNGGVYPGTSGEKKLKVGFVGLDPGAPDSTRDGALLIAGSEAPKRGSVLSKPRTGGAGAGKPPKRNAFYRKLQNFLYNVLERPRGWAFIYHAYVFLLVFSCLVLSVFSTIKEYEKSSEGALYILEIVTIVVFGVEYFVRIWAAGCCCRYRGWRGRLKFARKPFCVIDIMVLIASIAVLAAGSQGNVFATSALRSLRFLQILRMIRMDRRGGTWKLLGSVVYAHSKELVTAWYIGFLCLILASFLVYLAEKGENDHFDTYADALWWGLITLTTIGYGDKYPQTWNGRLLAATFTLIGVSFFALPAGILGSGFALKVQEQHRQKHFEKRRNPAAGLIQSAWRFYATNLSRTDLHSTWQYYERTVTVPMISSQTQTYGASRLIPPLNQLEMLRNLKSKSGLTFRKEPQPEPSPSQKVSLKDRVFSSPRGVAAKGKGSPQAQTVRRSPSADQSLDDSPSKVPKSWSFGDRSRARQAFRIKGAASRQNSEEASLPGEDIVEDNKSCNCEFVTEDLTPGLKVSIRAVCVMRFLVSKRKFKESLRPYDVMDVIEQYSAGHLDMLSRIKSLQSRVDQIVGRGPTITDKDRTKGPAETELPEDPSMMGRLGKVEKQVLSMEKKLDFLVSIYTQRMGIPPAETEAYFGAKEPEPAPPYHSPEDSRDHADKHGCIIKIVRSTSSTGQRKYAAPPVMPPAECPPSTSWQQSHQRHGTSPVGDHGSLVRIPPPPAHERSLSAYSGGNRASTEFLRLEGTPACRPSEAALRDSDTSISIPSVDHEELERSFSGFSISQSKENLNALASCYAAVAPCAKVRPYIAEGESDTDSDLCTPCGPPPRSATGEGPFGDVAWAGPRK
# KCNQ1-KCNE1 inh = human KCNQ1/KCNE1 inhibition in KCNQ1 specificity screen. shares compounds with KCNQ1 inh. KCNQ1/KCNE1 cells, FluxOR thallium flux fluorescence. inhibition, % at 10 µM. 1,600 tested, 77% active;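 active = mean percent inhibition of duplicate wells above the buffer-only control mean plus 3 SD of those controls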;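 also: 0% = buffer only wells and 100% = XE-991 inhibitor control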
# The depositor's hits bear a star; i = inactive; . = no result shown; + = active, no number.
SMILES,KCNK9 inh,KCNQ1 act,KCNK3 inh,hERG protect,KCNQ1 inh,Kir21 block,KCNQ1 block val,CHO Tl flux,KCNQ2 inh,KCNQ1-KCNE1 inh,others
C=CCN(CC=C)C(=S)NC(=O)/C=C/c1ccc(C)cc1,i,i,i,-4,i,-0.58,.,.,.,.,
CSc1ccc(OC2CCCCC2NS(=O)(=O)c2ccc(Cl)cc2)cc1 (stereo not drawn),i,i,i,-8,6*,0.32,120*,0.41,115%*,142%*,KCNQ1 ephys val=i
O=C(NC(c1cccnc1)C(F)(F)F)c1cc(COc2ccc3c(c2)CCCC3)on1 (stereo not drawn),i,i,i,-16,16*,-0.63,138*,0.36*,118%*,+,
CCOC(=O)c1csc(NC(=O)CN2CCN(C)CC2)n1,i,i,i,-6,i,0.55,.,.,.,.,
O=C(CN(Cc1ccco1)C(=O)c1ccc([N+](=O)[O-])cc1)Nc1ccccc1C(F)(F)F,.,.,i,.,.,.,.,.,.,.,
Cc1ccc(N=Nc2c(N)[nH]n3c(=O)cc(-c4ccccc4)nc23)cc1,i,i,i,-11,9*,1,46*,0.48,i,87%*,
O=C(c1cc(COc2ccc3ncccc3c2)on1)N1CCCCCC1,i,i,i,-17,7*,0.98,114*,0.49,101%*,i,KCNQ1 ephys val=i
FC(F)(F)c1nnc(-c2ccccc2)nc1Sc1ccccc1,i,i,i,-4,i,-0.76,.,.,.,.,
C=CCNc1sc(C(=O)c2ccccc2)c(N)c1-c1nc2ccccc2s1,i,i,i,-6,7*,0.77,57*,0.44,73%*,84%*,
COC(=O)c1sccc1NC(=S)N1C(C)CCCC1C (stereo not drawn),i,i,i,-13,i,0.01,.,.,.,.,
S=C(NCc1ccccc1)Nc1ccc(Oc2ccccc2)cc1,i,i,i,-4,7*,-0.1,94*,0.43,74%*,49%*,KCNQ1 ephys val=i
CN(C)S(=O)(=O)c1ccc(N2CCCC2)c(C(=O)Nc2ccccc2N2CCOCC2)c1,.,.,i,.,.,.,.,.,.,.,
C=CCNC(=S)Nc1ccc(OC(F)F)c(Cl)c1,i,i,i,-13,9*,-0.18,0,0.53,61%*,i,
Cc1cccc(N2CCN(C(=O)c3ccc(CS(=O)Cc4ccc(Cl)cc4)o3)CC2)c1C (stereo not drawn),i,i,i,-15,i,0.17,.,.,.,.,
COc1ccc(-n2cc(-c3ccccc3)nc2SC)cc1,i,i,i,-15,6*,0.07,94*,0.42,86%*,130%*,KCNQ1 ephys val=i
CCOc1c2ccc(C(=O)NCc3ccc(C(F)(F)F)cc3C(F)(F)F)cc2nn1C,i,i,i,-4,i,-0.76,.,.,.,.,
Fc1ccc(NC(=S)NCc2cccs2)cc1,i,i,i,-7,6*,0.01,0,0.52,i,48%*,
Cc1ccc(NC(=O)C(C)OC(=O)/C=C/c2ccccc2)cc1 (stereo not drawn),i,i,i,-10,i,-0.1,.,.,.,.,
O=c1[nH]nc(Cc2ncc(C(F)(F)F)cc2Cl)c2ccccc12,i,i,i,-5,i,1.6,.,.,.,.,
CCC(C)Nc1nc(-c2cccc(OC)c2O)nc2ccccc12 (stereo not drawn),i,i,-12*,-26,11*,0.89,125*,0.31*,i,139%*,
CCCN1CCc2c(sc(NC(=S)NC(=O)c3ccccc3)c2C#N)C1,i,i,i,-2,i,0.02,.,.,.,.,
FC(F)(F)c1cc(-c2ccco2)nc(N2CCN(Cc3ccccc3)CC2)n1,i,i,i,-10,8*,0.76,82*,0.42,75%*,106%*,
Cc1ccc(C(=O)NCc2ccccc2CN2CCCC2)cc1S(=O)(=O)N1CCOCC1,.,.,i,.,.,.,.,.,.,.,
CC1(C)Cc2c(cnn2-c2ccc(F)cc2)C(NC(=O)c2ccoc2)C1 (stereo not drawn),i,i,i,-13,7*,0.94,72*,0.42,i,93%*,
Cc1cccc(C)c1OCc1cc(C(=O)N2CCC(c3ccncc3)CC2)no1,i,i,i,-22,7*,-0.01,113*,0.52,69%*,35%*,KCNQ1 ephys val=i
SMILES,KCNK9 inh,KCNQ1 act,KCNK3 inh,hERG protect,KCNQ1 inh,Kir21 block,KCNQ1 block val,CHO Tl flux,KCNQ2 inh,KCNQ1-KCNE1 inh,others
Cc1cccc(C2N=C(N)Nc3nc4ccccc4n32)c1 (stereo not drawn),i,i,i,-15,i,1.2,.,.,.,.,
Cc1ccc(S(=O)(=O)NCC(c2ccco2)N2CCc3ccccc3C2)cc1 (stereo not drawn),i,i,i,-7,i,-0.48,.,.,.,.,
O=[N+]([O-])c1ccc2nc(SCc3ccccc3Cl)sc2c1,i,i,i,-20,15*,0.07,106*,0.42,117%*,116%*,KCNQ1 ephys val=i
O=C(C1=NN(c2ccccc2)C(=O)CC1)N1CCc2ccccc2C1,i,i,i,-9,i,0.47,.,.,.,.,
COc1ccc(-c2nc(-c3ccc(NC(=O)c4ccncc4)cc3)no2)cc1OC,i,i,i,-10,12*,-1.6,0,0.48,71%*,i,
CCc1ccc(CNC(=O)c2cc3c(C)nc4ccccc4c3o2)cc1,i,i,i,-20,8*,0.6,140*,0.25*,113%*,+,
Cn1nccc1C(=O)NC1CC(C)(C)Cc2c1cnn2-c1ccc(F)cc1 (stereo not drawn),i,i,i,-7,6*,-0.08,0,0.55,i,i,
Cc1cccc(C)c1-n1nnnc1C1(Nc2ccccc2)CCCCC1,-7.7*,i,i,-14,7*,0.01,109*,0.36*,109%*,130%*,
Cc1cc2ccccn2c1C(=O)c1ccc([N+](=O)[O-])cc1[N+](=O)[O-],i,i,i,-5,i,-0.67,.,.,.,.,
Cc1oc2c(cc(NS(=O)(=O)c3ccc(F)cc3)c3ccccc32)c1C(=O)O,i,i,i,-4,i,-0.18,.,.,.,.,
